# Variants at the floor of the assay were thinned out.
# B1: tRNA (parent)
# chain: GUUCCGUUGGCGUAAUGGUAACGCGUCUCCCUCCUAAGGAGAAGACUGCGGGUUCGAGUCCCGUACGGAACG
# Variants of: B1
# Experiment: yeast fitness relative to wild type (ratio to wild type); higher = fitter; tRNA-Arg(CCU), competitive growth, 37 C, YPD
# Summary of the method: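 Genotype frequency changes were the basis for Darwinian fitness relative to wild type. The frequencies came from 100-nucleotide paired-end sequencing of gene amplicons from the start population and each end population of pooled yeast strains with tRNA-Arg(CCU) gene variants at the native locus. Competition ran in YPD at 37°C for 24 hours in six replicates, genotypes needed ≥ 100 starting reads, and estimates < 0.5 were set to 0.5.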
row,Variant,yeast fitness
1,G10C C33A G48A G58A,≤ 0.5
2,C11A A43U A45C U53C,≤ 0.5
3,C11A A21C C55U,≤ 0.5
4,C11A A45U C55U G68U,≤ 0.5
5,G10C G51A,0.585
6,C11A A65C,0.607
7,G10U C27G G39A G67A,≤ 0.5
8,G10C C34G A69U A70C,0.711
9,G10U G12A A43C A69G,0.566
10,G10C G12A A45C,0.539
11,G10C C27G U54C C61G,≤ 0.5
12,G10C C29G G39A U64A,≤ 0.5
13,G10C C31U U35G C62U,≤ 0.5
14,C11A A42G A43U C46U C62U,0.582
15,C11A A15U A20G,≤ 0.5
16,G10U A14U G44C,0.646
17,C11A A20G G39A G51A U53A G63C,0.545
18,C11A A65G C66U,0.571
19,C11A A45G U53G,≤ 0.5
20,G10C C46G U54C,≤ 0.5
21,G10C C29A A40U C55G,≤ 0.5
22,C11A A42C G50C A57C C61G,≤ 0.5
23,C11A C22U G44C C60U A69G,0.597
24,C11A A14U C30G,≤ 0.5

row,Variant,yeast fitness
1,C11A A36C A43G G50C,≤ 0.5
2,C11A C22G G25A C34A G41A C66A,≤ 0.5
3,G10C G18C C24U C66U,≤ 0.5
4,C11A A21U G41A,≤ 0.5
5,C11A A20U C27U U47C G50A,0.618
6,C11A A20U C29U C33G C62A A70U,≤ 0.5
7,C11A A37U G48A,≤ 0.5
8,C11A A21U A43U A57G,≤ 0.5
9,C11A A21U G41A G58A A65G,≤ 0.5
10,G10U A15U C31G G50C U59C,≤ 0.5
11,C11A A37C C49G C66A,≤ 0.5
12,G10C G25A U26C C46G,≤ 0.5
13,G10C C31U U35G,≤ 0.5
14,G10C C30G,0.507
15,G10C C30U,0.733
16,G10C C30A,0.815
17,G10C U32C C33A A45U,≤ 0.5
18,C11A A57G A69G,≤ 0.5
19,C11A A45C,0.563
20,C11A C22U C24G C30G,≤ 0.5
21,G10C C33U A36G A43G,≤ 0.5
22,C11A A20C C29U,0.564
23,C11A A21C C31A C62U,≤ 0.5
24,G10C G12C C33U U35G C49G,≤ 0.5

row,Variant,yeast fitness
1,G10C G56A,0.596
2,G10C C27G G38C G56A,0.526
3,G10C U16A C30U,0.54
4,G10C C46A A69U,0.615
5,G10C U13C G18C C27U C33G A37G C55U U64A G68C A70U,≤ 0.5
6,C11A A15G C61U,0.528
7,G10C C29U C46A A69U,0.59
8,G10C G50A U59A G67U,≤ 0.5
9,G10C C49U C62U,≤ 0.5
10,G10C C29A A40U C55G G67C,≤ 0.5
11,G10C C29U C31U A45C,0.623
12,G10U A69U,0.864
13,G10C C33U A40C,≤ 0.5
14,G10C G44C U47C G52A U53C C61U,≤ 0.5
15,G10C C27U A36C C61U,0.586
16,C11A A21U C49A,≤ 0.5
17,C11A A57G C66U,≤ 0.5
18,G10C G12A G25C A37G,≤ 0.5
19,C11A A21U C30A A45U C49U C55U,≤ 0.5
20,G10C G56A A70C,0.554
21,G10C C61G,0.656
22,G10C C61U,0.792
23,G10C U19G C29U U54A,≤ 0.5
24,C11A A20G C62U C66A,≤ 0.5

row,Variant,yeast fitness
1,G10C U35G A43C U47C C55U,≤ 0.5
2,C11A A42G U64A G67A,≤ 0.5
3,G10C G18A C22U G63A,≤ 0.5
4,C11A A15C C24A C27A G41C G56A,0.542
5,G10C G12U C33U U35G,≤ 0.5
6,G10C G12C C24U C29G G68C,≤ 0.5
7,G10C C29A C46U C60G,≤ 0.5
8,C11A A14G,0.628
9,C11A A21C G39C,≤ 0.5
10,C11A A14G C29U A65C,≤ 0.5
11,G10C G50A U59A,≤ 0.5
12,C11A A15C U54C C66G,≤ 0.5
13,C11A A21C C30U,0.678
14,G10C G12C,0.645
15,G10C G12A,0.757
16,G10C G23A U35A A40U A42U C55G,≤ 0.5
17,C11A A43G G50C,≤ 0.5
18,G10C U64C,0.618
19,G10U A14U,≤ 0.5
20,G10C C29A A40U C62G,≤ 0.5
21,G10C U13C G18C C27U C33G C46A C55U U64A G68C A70U,≤ 0.5
22,C11A A36U A40C,≤ 0.5
23,G10C G58A,0.553
24,G10C G58C,0.722

row,Variant,yeast fitness
1,G10C G58U,≤ 0.5
2,G10C G12C C55A,≤ 0.5
3,C11A A15G C34G G52C C61U,≤ 0.5
4,G10C C46G G51A G52A,≤ 0.5
5,G10C G44A,0.699
6,G10C C29U C49G G63C,≤ 0.5
7,C11A A43G U64A,0.601
8,G10C G12C C33U U35G,0.614
9,G10C C33G A36C U64A A65C,≤ 0.5
10,C11A A37G C49A,0.653
11,G10C C34A,0.504
12,C11A A15U C30A A42C,≤ 0.5
13,G10C U32A G38C U64C,≤ 0.5
14,C11A A21C U64A,0.688
15,C11A A37G A40G A43G G52C U59G,≤ 0.5
16,C11A A43G U47C A65C,≤ 0.5
17,C11A A20U U47C,≤ 0.5
18,C11A A15G A20G A37C G50A G67C,≤ 0.5
19,C11A A42U,0.724
20,G10C C30G C34G A57G C66U,0.523
21,G10C C55A,0.568
22,C11A A36G C62U,0.539
23,G10C U13A A43U C61A A70C,≤ 0.5
24,C11A A14C C34A,0.58

row,Variant,yeast fitness
1,G10C U26A C49U,≤ 0.5
2,C11A A40G,0.602
3,C11A A21C U26G A65G A69C,0.525
4,C11A A14U C30U C33A A36U A57G,≤ 0.5
5,G10C C34G C49U,≤ 0.5
6,C11A A20G C55U C61A,≤ 0.5
7,C11A C22G G48C,0.535
8,G10C U16G C31A U32G C55U,≤ 0.5
9,G10C U13C U53C,0.512
10,C11A A15C C24G C61A A69C,≤ 0.5
11,C11A A37U,0.587
12,C11A A37G,0.566
13,C11A A20G,0.556
14,C11A A20U,0.681
15,G10C C34A C55U,≤ 0.5
16,C11A A21C C31A,0.567
17,C11A A20C C29U U47C A70U,≤ 0.5
18,C11A C22G C49G G68C A69C,≤ 0.5
19,G10U C11G C24U C34U C46A,≤ 0.5
20,C11A A21C A37C A40C A69C,≤ 0.5
21,C11A C22G C34A G41A A70U,≤ 0.5
22,G10C U26C A45G C49U C55G,≤ 0.5
23,G10C C31U A57C C62A A70U,≤ 0.5
24,C11A A20U U32C,0.733

row,Variant,yeast fitness
1,G10C C34A A40G A69U,0.552
2,G10C G12A A15G A69C,≤ 0.5
3,C11A A21C C34A A57U C61A,0.539
4,G10C G51A G63A,≤ 0.5
5,G10C U13A A14G A20G C22A C24G C62G,≤ 0.5
6,G10C G18A C66U,≤ 0.5
7,G10C C34A G67A,≤ 0.5
8,C11A A20G U59G,≤ 0.5
9,G10C U54G,≤ 0.5
10,G10C U54A,≤ 0.5
11,G10C C60A C62A,0.529
12,C11A A15U A20C C34G,≤ 0.5
13,G10C G44C G51C,≤ 0.5
14,G10C G12C C46G C55U G67C,≤ 0.5
15,C11A A15U C34A G39C A40C G56C C61G C62G G68C,≤ 0.5
16,C11A A15G A20G C24U A37C G50A G67C,≤ 0.5
17,G10C C29A C31U G68C,≤ 0.5
18,C11A A21G C34U A37G U47C A57G C62U,≤ 0.5
19,G10C C33G U53C C55U A70G,≤ 0.5
20,G10C C33U G48C,≤ 0.5
21,G10C G48A U54A A69C,≤ 0.5
22,G10C G50A C61G,0.554
23,C11A A37C C49G,≤ 0.5

# From the RNAGym collection of RNA variant scans (doi:10.1126/science.aae0568)
